Structures are written as SMILES.

The results in this text go back to ChEMBL document CHEMBL1156002, “Synthesis, Raman, FT-IR, NMR spectroscopic characterization, antimicrobial activity, cytotoxicity and DNA binding of new mixed aza-oxo-thia macrocyclic compounds” (2009).

Common to all, as to type: functional
For assay [1], the system named is Micrococcus luteus. The experiment in a line: Antibacterial activity against Micrococcus luteus La 2971 at 5 ug after 24 hrs by agar disk diffusion assay. Particulars: La 2971, 24 h, read-out: IZ. The method in brief:
(§1)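 Disk diffusion with sterile 6 mm discs loaded with DMSO solutions of the test agents and placed on inoculated agar. Bacteria were pre-grown in Nutrient Broth at 30 °C for 24 h, and plates were incubated at 35 °C for 24 h. Each plate carried a reference antibiotic disc matched to the organism, and a DMSO-only solvent control was run.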

Assay [2] relates to Proteus vulgaris. The assay is described as follows: Antibacterial activity against Proteus vulgaris ATCC 8427 at 5 ug after 24 hrs by agar disk diffusion assay. Particulars: ATCC 8427, 24 h, read-out: IZ. The essentials: as §1
In assay [3] the test system is Mycolicibacterium smegmatis. The experiment in a line: Antibacterial activity against Mycobacterium smegmatis CCM 2067 at 5 ug after 24 hrs by agar disk diffusion assay. Particulars: CCM 2067, 24 h, read-out: IZ. The method in brief:
as §1
On the technique in general: In agar diffusion tests the substance spreads into inoculated agar from a disc or well.

Assay [4] concerns Listeria monocytogenes. The assay is described as follows: Antibacterial activity against Listeria monocytogenes ATCC 15313 at 5 ug after 24 hrs by agar disk diffusion assay. Particulars: ATCC 15313, 24 h, read-out: IZ. The essentials:
as §1

Assay [5] relates to Pseudomonas aeruginosa. The experiment in a line: Antibacterial activity against Pseudomonas aeruginosa ATCC 27853 at 5 ug after 24 hrs by agar disk diffusion assay. The following applies: ATCC 27853, 24 h, read-out: IZ. The method in brief:
as §1

Assay [6] deals with Escherichia coli. The experiment in a line: Antibacterial activity against Escherichia coli ATCC 11230 at 5 ug after 24 hrs by agar disk diffusion assay. Particulars: ATCC 11230, 24 h, read-out: IZ. The essentials:
as §1

Assay [7] relates to Staphylococcus aureus. The experiment in a line: Antibacterial activity against Staphylococcus aureus ATCC 6538 at 5 ug after 24 hrs by agar disk diffusion assay. Particulars: ATCC 6538, 24 h, read-out: IZ. The method in brief:
(§2)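 Sterile 6 mm paper discs were loaded with ligand solution freshly prepared in DMSO and placed on inoculated agar. The inoculum came from broth cultures: bacteria in Nutrient Broth at 30 °C for 24 h, yeasts in Malt Extract Broth for 48 h. Plates were incubated at 35 °C for 24 h (bacteria) or 25 °C for 72 h (yeasts). A DMSO solvent control and a reference antibiotic disc were included on each plate.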

For assay [8], the system named is Klebsiella pneumoniae. The experiment in a line: Antibacterial activity against Klebsiella pneumoniae UC57 at 5 ug after 24 hrs by agar disk diffusion assay. The following applies: UC57, 24 h, read-out: IZ. The method in brief: as §1
Assay [9] concerns Bacillus cereus. The experiment in a line: Antibacterial activity against Bacillus cereus ATCC 7064 at 5 ug after 24 hrs by agar disk diffusion assay. Particulars: ATCC 7064, 24 h, read-out: IZ. The essentials: as §1
Assay [10] relates to Escherichia coli. The experiment in a line: Antibacterial activity against Escherichia coli ATCC 11230 at 30 ug after 24 hrs by agar disk diffusion assay. Particulars: ATCC 11230, 24 h, read-out: IZ. The essentials:
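Bacteria pre-grown in Nutrient Broth at 30 °C for 24 h. Sterile 6 mm discs loaded with compound solutions freshly made in DMSO were placed on inoculated agar and incubated at 35 °C for 24 h. The medium was supplemented with DMSO as a solvent control, and an appropriate reference antibiotic disc was added to each plate.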

The test system of assay [11] is Staphylococcus aureus. The assay is described as follows: Antibacterial activity against Staphylococcus aureus ATCC 6538 at 30 ug after 24 hrs by agar disk diffusion assay. The following applies: ATCC 6538, 24 h, read-out: IZ. The essentials:
as §2

In assay [12] the test system is Klebsiella pneumoniae. The assay is described as follows: Antibacterial activity against Klebsiella pneumoniae UC57 at 30 ug after 24 hrs by agar disk diffusion assay. The following applies: UC57, 24 h, read-out: IZ. The essentials:
as §1

Assay [13] relates to Bacillus cereus. The experiment in a line: Antibacterial activity against Bacillus cereus ATCC 7064 at 30 ug after 24 hrs by agar disk diffusion assay. Particulars: ATCC 7064, 24 h, read-out: IZ. The method in brief: as §1
Assay [14] concerns Micrococcus luteus. The experiment in a line: Antibacterial activity against Micrococcus luteus La 2971 at 30 ug after 24 hrs by agar disk diffusion assay. Particulars: La 2971, 24 h, read-out: IZ. The method in brief:
as §1

Assay [15] has as its system Proteus vulgaris. The experiment in a line: Antibacterial activity against Proteus vulgaris ATCC 8427 at 30 ug after 24 hrs by agar disk diffusion assay. The following applies: ATCC 8427, 24 h, read-out: IZ. The method in brief: as §1
Assay [16] has as its system Mycolicibacterium smegmatis. The assay is described as follows: Antibacterial activity against Mycobacterium smegmatis CCM 2067 at 30 ug after 24 hrs by agar disk diffusion assay. Particulars: CCM 2067, 24 h, read-out: IZ. The method in brief:
as §1

The subject of assay [17] is Listeria monocytogenes. The assay is described as follows: Antibacterial activity against Listeria monocytogenes ATCC 15313 at 30 ug after 24 hrs by agar disk diffusion assay. The following applies: ATCC 15313, 24 h, read-out: IZ. The method in brief:
as §1

Assay [18] has as its system Pseudomonas aeruginosa. The experiment in a line: Antibacterial activity against Pseudomonas aeruginosa ATCC 27853 at 30 ug after 24 hrs by agar disk diffusion assay. Particulars: ATCC 27853, 24 h, read-out: IZ. The method in brief:
as §1

A further assay deals with Kluyveromyces marxianus. The assay is described as follows: Antifungal activity against Kluyveromyces fragilis NRRL 2415 at 10 ug after 72 hrs by agar disk diffusion assay. Particulars: NRRL 2415, 72 h, read-out: IZ. The method in brief:
as §2

Another assay deals with Rhodotorula mucilaginosa. The experiment in a line: Antifungal activity against Rhodotorula rubra DSM 70403 at 10 ug after 72 hrs by agar disk diffusion assay. Particulars: DSM 70403, 72 h, read-out: IZ. The essentials:
as §2

In another assay the test system is Candida albicans. The assay is described as follows: Antifungal activity against Candida albicans ATCC 10231 at 10 ug after 72 hrs by agar disk diffusion assay. Particulars: ATCC 10231, 72 h, read-out: IZ. The essentials: as §2
In assay [19] the test system is Hanseniaspora guilliermondii. The assay is described as follows: Antifungal activity against Hanseniaspora guilliermondii DSM 3432 at 10 ug after 72 hrs by agar disk diffusion assay. The following applies: DSM 3432, 72 h, read-out: IZ. The method in brief:
as §2

A further assay relates to Debaryomyces hansenii. The assay is described as follows: Antifungal activity against Debaryomyces hansenii DSM 70238 at 10 ug after 72 hrs by agar disk diffusion assay. The following applies: DSM 70238, 72 h, read-out: IZ. The essentials:
as §2

In the case of `CC1COc2c(N3CCN(C)CC3)c(F)cc3c(=O)c(C(=O)O)cn1c23` (configuration not stated) [OFLOXACIN], the zone of inhibition at 5 µg/disc in the assay on Micrococcus luteus [1] turned out to be 28 mm; in the assay with Proteus vulgaris [2], 30 mm; in assay [3], 32 mm; with Listeria monocytogenes [4] it was 30 mm; in the assay on Pseudomonas aeruginosa [5], 28 mm; with Escherichia coli [6] it was 30 mm. Also, the zone of inhibition at 5 µg/disc stood at 24 mm with Staphylococcus aureus [7], 28 mm in the assay on Klebsiella pneumoniae [8] and 44 mm with Bacillus cereus [9].

Regarding `CO/N=C(\C(=O)N[C@@H]1C(=O)N2C(C(=O)O)=C(COC(C)=O)CS[C@H]12)c1csc(N)n1` [CEFOTAXIME], the zone of inhibition at 30 µg/disc with Escherichia coli [10] stood at 10 mm; in the assay with Staphylococcus aureus [11] it was 12 mm; in the assay with Klebsiella pneumoniae [12], 13 mm; in the assay with Bacillus cereus [13], 54 mm; in the assay with Micrococcus luteus [14], 18 mm; with Proteus vulgaris [15], 14 mm. Besides, the values for the zone of inhibition at 30 µg/disc (in assay [16]; in the assay with Listeria monocytogenes [17]; with Pseudomonas aeruginosa [18]) were 11 mm, 16 mm and 32 mm, respectively.

With `Clc1ccccc1C(c1ccccc1)(c1ccccc1)n1ccnc1` [CLOTRIMAZOLE], the zone of inhibition at 10 µg/disc in the assay on Kluyveromyces marxianus came out at 15 mm; with Rhodotorula mucilaginosa, 18 mm; in the assay with Candida albicans, 16 mm; in assay [19] it was 22 mm; in the assay on Debaryomyces hansenii, 18 mm.

In the case of `CN(C)[C@@H]1C(O)=C(C(N)=O)C(=O)[C@@]2(O)C(O)=C3C(=O)c4c(O)cccc4[C@@](C)(O)[C@H]3C[C@@H]12` [TETRACYCLINE], the zone of inhibition at 30 µg/disc came out at 28 mm in the assay on Escherichia coli [10]; 26 mm in the assay with Staphylococcus aureus [11]; 30 mm with Klebsiella pneumoniae [12]; 34 mm in the assay with Bacillus cereus [13]; 26 mm in the assay with Micrococcus luteus [14]; 25 mm in the assay on Proteus vulgaris [15]. Further, the zone of inhibition at 30 µg/disc in assay [16] is 24 mm; with Listeria monocytogenes [17], 28 mm; in the assay with Pseudomonas aeruginosa [18], 22 mm.
